Experiments:
[1] = folding enthalpy; higher = less favourable; fluorescence melt of hairpins on a sequencing array, two-state fit; conditions: sodium 0.088 M
How it was run: (§1)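 Melting temperature and folding enthalpy were derived from bootstrapped two-state fits. The fitted temperatures were raised by 9.35 °C to agree with UV melts, and four replicates were combined by inverse variance. The underlying data were Cy3 fluorescence images of library hairpins, with annealed Cy3 and quencher oligos, on a sequenced MiSeq flow cell in 50 mM Na-HEPES pH 8.0, 25 mM NaCl, taken in 2.5 °C steps up to 60 °C, normalised to pre-quench Cy3 and to control constructs.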

[2] = melting temperature; fluorescence melt of hairpins on a sequencing array, two-state fit, raised by 9.35 °C to match UV melts; conditions: sodium 0.088 M
How it was run: as §1

Sequence	folding enthalpy [1]	Tm [2]
GGGGGTGGAAACACCTCC ((.((((....)))).))	-29.1 kcal/mol	54.9 °C
CGACCGGAAACGGGCTCG ((((((....)))..)))	-12.1 kcal/mol	35.8 °C
GGTAACGAAAGTTCAACC ((((((....)))..)))	-11 kcal/mol	27.7 °C
GCCGCCGAAAGGCAAGGC ((((((....)))..)))	-24.6 kcal/mol	65.5 °C
GATCCCTGCGGGGATC ((((((....))))))	-45.6 kcal/mol	62 °C
GGCACGGCGAAAGCCGCC (((..(((....))))))	-8.23 kcal/mol	44.6 °C
GGCAACGGAAACACTGCC ((((..(....)..))))	-15 kcal/mol	29.7 °C
GTCCGAGGAAACTTGGAC ((((.((....)).))))	-29.9 kcal/mol	51 °C
CCTAGGAAACTAGG (((((....)))))	-25.4 kcal/mol	41.2 °C
GATCGGGCGACCGATC ((((((....))))))	-44.9 kcal/mol	63.1 °C
GATCAGAAACCTGATC ((((((....))))))	-36.9 kcal/mol	44.1 °C
GATCTGGGACAGATC ((((((...))))))	-35.5 kcal/mol	58.1 °C
GTGATTGGAAACAATCAC (((((((....)))))))	-46.9 kcal/mol	58.3 °C
GTGGTGGGAAACCGCCAC ((((.((....)).))))	-40.2 kcal/mol	61.9 °C
GCTACCGAAAGGTGAAGC ((((((....)))..)))	-19 kcal/mol	42 °C
GACGCAACGAAAGTTGTC (((..(((....))))))	-10 kcal/mol	34.1 °C
GATCGCTTGGCGATC ((((((...))))))	-41.3 kcal/mol	68.8 °C
GATCATCCGTATGATC ((((((....))))))	-38.9 kcal/mol	47.8 °C
GATCAGCGGTCTGATC ((((((....))))))	-32.1 kcal/mol	49.9 °C
GAGTGCGAAAGCAGACTC ((((((....)))..)))	-18.2 kcal/mol	44.4 °C
GCATTGCGAAAGCACAGC ((..(((....)))..))	-15.2 kcal/mol	35.4 °C
GAGCGAACGAAAGTTCTC (((..(((....))))))	-9.38 kcal/mol	27.4 °C
GATCTTAATCAAGATC ((((((....))))))	-26.5 kcal/mol	38.6 °C
GATCTCGTCGGAGATC ((((((....))))))	-43.5 kcal/mol	54.5 °C

Sequence	folding enthalpy [1]	Tm [2]
GAGCAGCGAAAGCTACTC (((.(((....))).)))	-22.3 kcal/mol	49.6 °C
GATCGTCAATACGATC ((((((....))))))	-39.2 kcal/mol	54.6 °C
GAGCGCGAAAGCGCACTC ((((((....)))..)))	-10 kcal/mol	60.4 °C
GACGACGAAAGTCGTGTC ((((((....)))..)))	-10.5 kcal/mol	59.9 °C
GTCGATGGAAACATTGGC (.(.(((....))).).)	-29.2 kcal/mol	35.1 °C
GAAAGCGAAAGCTGGTTC ((((((....)))..)))	-9.59 kcal/mol	29.3 °C
GCAAGGGGAAACCCTCAC (..((((....))))..)	-9.15 kcal/mol	25.2 °C
GCCAGGCGAAAGCACGGC (((..((....))..)))	-18.3 kcal/mol	60.6 °C
GATCGATCGCTCGATC ((((((....))))))	-37.3 kcal/mol	52.4 °C
GCAGCAGGAAACTGCCAC (..((((....))))..)	-11 kcal/mol	31.6 °C
GCGTTCGAAAGAATGCGC ((((((....)))..)))	-28.8 kcal/mol	57.3 °C
GATCCCGGGGGGATC ((((((...))))))	-35.4 kcal/mol	61.6 °C
GTTGTAGGAAACTACAAC (((((((....)))))))	-40.5 kcal/mol	56.1 °C
GATCCGACACCGGATC ((((((....))))))	-37.4 kcal/mol	55.4 °C
GAGACGGGAAACTGTCTC (((((.(....).)))))	-41.1 kcal/mol	51.5 °C
CGCGGACGGCTCCGCG ((((((....))))))	-23.5 kcal/mol	68.5 °C
GATCAAGCCTTGATC ((((((...))))))	-26.1 kcal/mol	44.1 °C
GGAATGGGAAACCATCCC ((.((((....)))).))	-24 kcal/mol	38.6 °C
GTGCCTGGAAACGGGCAC (((((.(....).)))))	-36.8 kcal/mol	65.5 °C
GAGACCGAAAGGTTCTC ((((((....))).)))	-22.3 kcal/mol	54.2 °C
GGTTCGGGAAACCGAGCC ((.((((....)))).))	-40.4 kcal/mol	58.3 °C
GAATTGGAAACAATTC ((((((....))))))	-35.6 kcal/mol	47.3 °C
GAGTGGGGAAACCTACTC ((((.((....)).))))	-30.6 kcal/mol	46.4 °C
GACGCCGAAAGGCGAGTC ((((((....)))..)))	-8.04 kcal/mol	43.7 °C

Sequence	folding enthalpy [1]	Tm [2]
GTAGCGACGAAAGTCTAC (((..(((....))))))	-13.2 kcal/mol	26.9 °C
GGCGCTCCGAAAGGAGCC (((..(((....))))))	-7.43 kcal/mol	47.8 °C
GCGCTGCGAAAGCGCCGC (((..((....))..)))	-9.61 kcal/mol	61.6 °C
GATCCTACTCAGGATC ((((((....))))))	-32.3 kcal/mol	52 °C
GGAGACGAAAGTCGATCC ((((((....)))..)))	-13 kcal/mol	44 °C
GATCATCAAGATGATC ((((((....))))))	-40.4 kcal/mol	49.8 °C
GATCCTTTGAGGATC ((((((...))))))	-33.6 kcal/mol	54.2 °C
GATCTCAGCGAGATC ((((((...))))))	-35.3 kcal/mol	56.6 °C
GATCCCACGTGGGATC ((((((....))))))	-45.1 kcal/mol	60.3 °C
GCGTGGGGACGC ((((....))))	-21.1 kcal/mol	52.6 °C
GCCCAGCGAAAGCCTGGC (((..((....))..)))	-13 kcal/mol	56.1 °C
GTCAACGAAAGTTTAGAC ((((((....)))..)))	-16.1 kcal/mol	31.3 °C
GGCCGGCCGAAAGGCGCC (((..(((....))))))	-15.1 kcal/mol	57.3 °C
GATCACCAAAGTGATC ((((((....))))))	-50.8 kcal/mol	55.2 °C
GACTATGCGAAAGCAGTC (((..(((....))))))	-15.3 kcal/mol	44 °C
CGTGGACGGAAACGTACG (((..(((....))))))	-20.3 kcal/mol	36.6 °C
CGGCTCGGAAACGACCG (((.(((....))))))	-31.8 kcal/mol	50.9 °C
GCAAGTCGAAAGACATGC (((.(((....))).)))	-29.1 kcal/mol	52.7 °C
GGAGAACGAAAGTTATCC (((.(((....))).)))	-37.2 kcal/mol	51.6 °C
GATCTTACCCAAGATC ((((((....))))))	-26.2 kcal/mol	42.1 °C
GATCCGGTTCGGATC ((((((...))))))	-31.5 kcal/mol	63.6 °C
GATCGTTTTGACGATC ((((((....))))))	-40.3 kcal/mol	57.2 °C
GTGAGGGGAAACTCTCGC (.(((.(....).))).)	-24.9 kcal/mol	37.2 °C
GATCGGGATGCCGATC ((((((....))))))	-42.1 kcal/mol	57.4 °C

Sequence	folding enthalpy [1]	Tm [2]
CGATACGGAAACGTCTCG (((.(((....))).)))	-33.7 kcal/mol	42 °C
GGGCTCGAAAGAGACCC ((((((....))).)))	-20.9 kcal/mol	66.8 °C
GATCGCTACCGCGATC ((((((....))))))	-35.1 kcal/mol	68.2 °C
GGCAGTGGAAACGTTGCC ((((..(....)..))))	-28.9 kcal/mol	49.1 °C
CGGAACCGGAAACGGCCG (((..(((....))))))	-23.2 kcal/mol	40.1 °C
GCCGGGGGAAACCCCAGC ((.((((....)))).))	-21.2 kcal/mol	50.3 °C
GAAGCGCGAAAGCGTTC (((.(((....))))))	-10.6 kcal/mol	41.2 °C
GATCGTGCTGACGATC ((((((....))))))	-36.4 kcal/mol	55.8 °C
GGGAATACGAAAGTACCC (((..(((....))))))	-23 kcal/mol	33.9 °C
GGTTGAGGAAACTCAGCC ((.((((....)))).))	-33.4 kcal/mol	50 °C
GGGCGAGGAAACCCGCCC (((((.(....).)))))	-34.7 kcal/mol	64.5 °C
GTCAGAGGAAACTCTGAC (((((((....)))))))	-37.9 kcal/mol	61.7 °C
GATCAGCATTCTGATC ((((((....))))))	-39 kcal/mol	48.8 °C
GATCCTCTGTAGGATC ((((((....))))))	-36.2 kcal/mol	51.8 °C
GCATATACGAAAGTATGC (((..(((....))))))	-22.3 kcal/mol	41.5 °C
GCATGCGAAAGCAGCTGC ((((((....)))..)))	-17.9 kcal/mol	54 °C
GATCATCACTATGATC ((((((....))))))	-31.3 kcal/mol	48.6 °C
GAAAGGCGAAAGCCTTC (((.(((....))))))	-10.4 kcal/mol	49.6 °C
GCCACCGAAAGGTGAGGC ((((((....)))..)))	-14.1 kcal/mol	54.9 °C
GTGTTAGGAAACTAATAC ((.((((....)))).))	-23.9 kcal/mol	37.2 °C
GTCACGGGAAACCGTAAC ((.((((....)))).))	-16.5 kcal/mol	36.1 °C
